Measured values as given in publication PMC7894357 (Chemmedchem, 2020).

Columns and labels:
HIV‐2 = format: cell-based; conditions: CEM-TK(-), read-out: EC50 CEM/TK− HIV‐1
Outline: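 CEM/TK⁻ cells (~3×10⁵ cells/mL) were infected with HIV‑1(III_B) or HIV‑2(ROD) at 100 CCID₅₀/mL and cultured with serial dilutions of test compound. After 4–5 days at 37 °C in humidified CO₂, giant (syncytium) cell formation was scored microscopically. EC50 is the concentration that halves giant cell formation. Values are mean ±SD of n=2–3 independent experiments.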

[1] = Cytotoxicity: inhibition of CD4+ T-cell; format: cell-based; conditions: human, CEM/0 cells (CD4+ T cells)
[2] = symmetric TriPPPro-compounds, PB pH 7.3; cited from earlier work
[3] = previous work; cited from earlier work

EC50 (HIV‐2) [µM]	Compound	CC50 [1] [µM]	half-life in PB (t1/2) [2] [h]	half-life in CEM/0 cell extracts (t1/2) [3] [h]
> 50	Cc1cn([C@H]2C=C[C@@H](CO)O2)c(=O)[nH]c1=O [d4T 1, 3'‐deoxy‐2',3'‐didehydrothymidine]	> 50	–	–
–	CCCCCCCCCC(=O)Oc1ccc(COP(=O)(OCc2ccc(OC(=O)CCCCCCCCC)cc2)OP(=O)(O)OP(=O)(O)OC[C@@H]2C=C[C@H](n3cc(C)c(=O)[nH]c3=O)O2)cc1 [γ‐(AB−C9,AB−C9)‐d4TTP]	–	44	2.8
–	γ‐(AB−C4,AB−C4)‐d4TTP	–	22	0.43
